# Test results: ChEMBL document CHEMBL4402582, “Garcinoic Acid Is a Natural and Selective Agonist of Pregnane X Receptor” (J Med Chem, 2020)
# Activity calls are given as the source filed them. The rule behind the calls is not given here.
# Experiments:
# [1] = molecular target: T1, Nuclear receptor subfamily 1 group I member 2 (Homo sapiens, UniProt O75469); test: Agonist activity at His-tagged PXR-LBD/SRC-1p (unknown origin) expressed in Escherichia coli BL21(DE3) at 10 uM by coactivator recruitment based Alpha-screen assay
# T1 sequence (O75469 whole entry): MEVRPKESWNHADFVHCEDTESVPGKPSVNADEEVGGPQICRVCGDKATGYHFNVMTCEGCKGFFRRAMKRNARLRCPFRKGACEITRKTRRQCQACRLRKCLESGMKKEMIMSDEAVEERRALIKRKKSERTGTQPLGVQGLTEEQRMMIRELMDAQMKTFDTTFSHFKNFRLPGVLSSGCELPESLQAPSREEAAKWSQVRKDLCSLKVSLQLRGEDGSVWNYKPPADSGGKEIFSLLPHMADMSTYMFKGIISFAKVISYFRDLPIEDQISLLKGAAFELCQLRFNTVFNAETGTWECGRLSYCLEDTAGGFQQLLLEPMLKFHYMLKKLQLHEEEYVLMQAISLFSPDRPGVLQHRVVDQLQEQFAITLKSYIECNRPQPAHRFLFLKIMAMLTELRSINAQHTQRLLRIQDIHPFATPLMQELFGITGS
# [2] = molecular target: T2, Oxysterols receptor LXR-beta (Homo sapiens) (UniProt P55055); test: Agonist activity at LXR-beta (unknown origin) at 10 uM by coactivator recruitment based Alpha-screen assay
# T2 sequence (whole entry): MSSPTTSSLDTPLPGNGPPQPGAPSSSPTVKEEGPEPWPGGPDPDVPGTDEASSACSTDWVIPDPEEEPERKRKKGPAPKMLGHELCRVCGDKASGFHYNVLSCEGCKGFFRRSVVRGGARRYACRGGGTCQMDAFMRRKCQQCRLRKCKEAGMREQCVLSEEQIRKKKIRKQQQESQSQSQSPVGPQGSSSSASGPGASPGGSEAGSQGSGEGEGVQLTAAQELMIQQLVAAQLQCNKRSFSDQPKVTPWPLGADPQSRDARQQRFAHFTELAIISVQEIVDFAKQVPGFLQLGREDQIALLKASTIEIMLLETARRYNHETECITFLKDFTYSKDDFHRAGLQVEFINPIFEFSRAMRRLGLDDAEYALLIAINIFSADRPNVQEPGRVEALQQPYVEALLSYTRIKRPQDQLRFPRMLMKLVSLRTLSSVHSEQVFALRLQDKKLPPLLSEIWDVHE
# [3] = molecular target: T1, Nuclear receptor subfamily 1 group I member 2; test: Agonist activity at PXR in human HepG2 cells transfected with PXR siRNA assessed as induction of CYP3A4 expression at 10 to 50 uM incubated for 24 hrs; type: cell-based; details: hepg2, 24 h
# How it was run: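 HepG2 cells reverse-transfected with PXR siRNA using lipofectamine RNAiMAX; after 24 h silencing, treated with compound for a further 24 h. PXR and CYP3A4 transcription responses measured.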
# [4] = molecular target: T1, Nuclear receptor subfamily 1 group I member 2; test: Binding affinity to His-tagged PXR-LBD (unknown origin) expressed in Escherichia coli BL21 Gold by ITC analysis
# How it was run: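 ITC at 37 °C in 25 mM HEPES pH 7.5, 150 mM NaCl, 8% v/v DMSO final. His-tagged PXR-LBD (tag not removed, gel-filtration purified) at 3 μM in cell; ligand at 60 μM in syringe, injected in 10 μL aliquots.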
# [5] = molecular target: T1, Nuclear receptor subfamily 1 group I member 2; test: Agonist activity at PXR in human HepG2 cells assessed as increase in PXR protein expression at 1 to 25 uM incubated for 24 hrs by immunoblot analysis; type: cell-based; details: hepg2, 24 h
# How it was run: (§1)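 HepG2 cells, passages 2–10, treated 24 h with 1 and 25 μM. Lysates sonicated on ice; 20 μg protein run on 10–12% SDS-PAGE and immunoblotted with anti-PXR or anti-CYP3A4. Bands normalized to housekeeping protein and expressed relative to control (=1).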
# [6] = molecular target: T1, Nuclear receptor subfamily 1 group I member 2; test: Agonist activity at PXR in human HepG2 cells assessed as increase in CYP3A4 protein expression at 1 to 25 uM incubated for 24 hrs by immunoblot analysis; type: cell-based; details: hepg2, 24 h; how it was run: as §1
# [7] = molecular target: T1, Nuclear receptor subfamily 1 group I member 2; test: Agonist activity at PXR in human HepaRG cells assessed as reversion of PXR binding at 10 uM incubated for 24 hrs by immunoblot analysis; type: cell-based
# [8] = molecular target: T1, Nuclear receptor subfamily 1 group I member 2; test: Agonist activity at PXR in human HepaRG cells assessed as reversion of PXR antagonist sulforaphane-induced suppression of PXR expression at 10 uM incubated for 24 hrs by immunoblot analysis; type: cell-based
# [9] = molecular target: T1, Nuclear receptor subfamily 1 group I member 2; test: Agonist activity at PXR in human HepaRG cells assessed as reversion of PXR antagonist sulforaphane-induced suppression of CYP3A4 expression at 10 uM incubated for 24 hrs by immunoblot analysis; type: cell-based
# HepG2 = test: Effect on alpha-tocopherol level in human HepG2 cells at 25 uM; type: functional, cell-based
# [10] = molecular target: T1, Nuclear receptor subfamily 1 group I member 2; test: Agonist activity at PXR in human HepG2 cells assessed as stimulation of CYP450-mediated alpha-tocopherol metabolites efflux at 25 uM; type: cell-based; details: hepg2, 25 µM
# [11] = molecular target: T1, Nuclear receptor subfamily 1 group I member 2; test: Agonist activity at PXR in human HT29 cells assessed as increase in CYP3A4 protein expression at 1 to 25 uM incubated for 24 hrs by immunoblot analysis; type: cell-based
# [12] = molecular target: T1, Nuclear receptor subfamily 1 group I member 2; test: Agonist activity at PXR in human HT29-MTX cells assessed as increase in CYP3A4 protein expression at 1 to 25 uM incubated for 24 hrs by immunoblot analysis; type: cell-based
# [13] = Toxicity in C57BL/6 mouse assessed as mortality at 50 mg dosed as oral gavage as single bolus and measured after 24 hrs relative to control; type: organism-based; details: in vivo, read-out: Activity
# How it was run: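 Male C57BL/6 wild-type mice aged 6–7 weeks, 3 per group. Single bolus by oral gavage in an olive-oil vehicle, with vehicle-only controls and dose groups of 5, 10, 25, 50 and 100 mg. Animals were checked 24 h after dosing by gross appearance and behaviour, then killed, and liver and main organs were examined post-mortem.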
# [14] = Toxicity in C57BL/6 mouse assessed as effect on gross appearance at <=25 mg dosed as oral gavage as single bolus and measured after 24 hrs relative to control; type: organism-based; details: in vivo
# How it was run: (§2)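 Male C57BL/6 mice, 6–7 weeks old, three per group. Single oral gavage bolus of 5, 10, 25, 50 or 100 mg in olive oil vehicle. Observed at 24 h for mortality, gross appearance and behavior, then post-mortem examination of liver and main organs.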
# [15] = Toxicity in C57BL/6 mouse assessed as induction of organ damage at <=25 mg dosed as oral gavage as single bolus and measured after 24 hrs relative to control; type: organism-based; details: in vivo; how it was run: as §2
# Mus musculus [16] = test: Induction of PXR protein expression in C57BL/6 mouse liver at 5 to 25 mg dosed as oral gavage as single bolus and measured after 24 hrs relative to control; type: functional, organism-based
# How it was run: (§3)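 Male C57BL/6 mice, 6–7 weeks old, three per group. Single oral gavage bolus of 5, 10 or 25 mg in olive oil vehicle; vehicle-only controls. Killed at 24 h. Tissue PXR mRNA measured; PXR, CYP3A11 and MDR1 protein measured by immunoblot.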
# Mus musculus [17] = test: Induction of PXR mRNA expression in C57BL/6 mouse liver at 5 to 25 mg dosed as oral gavage as single bolus and measured after 24 hrs relative to control; type: functional, organism-based; how it was run: as §3
smiles,measurement,setting,value
C/C(=C\CC/C(C)=C/CC[C@]1(C)CCc2cc(O)cc(C)c2O1)CC/C=C(\C)C(=O)O,Activity,[1],Active
same,Activity,[2],inactive
same,Activity,[3],Not Active
same,Kd,[4],0.33 µM
same,Activity,[5],Dose-dependent effect
same,Activity,[6],Dose-dependent effect
same,Activity,[7],Active
same,Activity,[8],Active
same,Activity,[9],Active
same,Activity,HepG2,inactive
same,Activity,[10],Active
same,Activity,[11],Active
same,Activity,[12],Active
same,mortality at 24 h,[13],33%
same,Activity,[14],Non-Toxic
same,Activity,[15],Non-Toxic
same,Activity,Mus musculus [16],Dose-dependent effect
same,Activity,Mus musculus [17],Dose-dependent effect
